For experiment [1], the species on record is Rattus norvegicus. Description: Agonist activity at AMPA receptor in rat purkinje neurons assessed as potentiation of glutamate-induced transmembrane current at 30 uM by patch-clamp technique relative to kainate. The format is functional. The essentials: (§1)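 Whole-cell patch-clamp on Purkinje neurons freshly dissociated from cerebellum of 14-18 day old rats. Slices were incubated 1 h in saline, then treated with Pronase and collagenase at 34 °C under O2 and triturated. Extracellular saline was HEPES-buffered, pH 7.32, with KCl/EGTA/ATP pipette solution. Agonist (kainate or glutamate) was applied with or without compound by fast perfusion. Potentiation was taken relative to the agonist-alone current.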

The species entered for experiment [2] is Rattus norvegicus. Put plainly: Agonist activity at AMPA receptor in rat purkinje neurons assessed as potentiation of kainate-induced transmembrane current at 30 uM by patch-clamp technique relative to kainate. The format is functional. The essentials: as §1
For orientation: In patch-clamp work, channel activity is measured electrically.

The species entered for experiment [3] is Rattus norvegicus. Description: Agonist activity at AMPA receptor in rat purkinje neurons assessed as potentiation of 1000 uM kainate-induced transmembrane current at 30 uM by patch-clamp technique relative to kainate. The class given is functional. Put shortly: as §1
Experiment [4] is filed under the species Rattus norvegicus. Description: Agonist activity at AMPA receptor in rat purkinje neurons assessed as potentiation of 4000 uM kainate-induced transmembrane current at 30 uM by patch-clamp technique relative to kainate. The class given is functional. Put shortly: as §1
The target in experiment [5] is T1, Glutamate NMDA receptor (Rattus norvegicus) (UniProt P35439+Q00959+Q00960+Q00961+Q62645+Q8VHN2+Q9R1M7). Put plainly: Antagonist activity at NMDA receptor in rat cerebral cortex neurons assessed as 50 uM NMDA-induced current at 0.5 uM relative to control. The class given is functional, tissue-based. On the set-up: scale not given: the % may be the effect or the level left. Put shortly:
(§2)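 Whole-cell currents were evoked by NMDA (50, 100, 5000 or 10000 µM) in a heterogeneous primary culture of rat cerebral cortex neurons. Compound was tested at 0.5-30 µM. Current amplitude was expressed as percent of the NMDA-alone control.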

The target in experiment [6] is T1, Glutamate NMDA receptor (Rattus norvegicus). Description: Antagonist activity at NMDA receptor in rat cerebral cortex neurons assessed as 50 uM NMDA-induced current at 2 uM relative to control. The format is functional, tissue-based. More on the design: scale not given: the % may be the effect or the level left. Put shortly:
as §2

The target is the same in experiment [7]. Description: Antagonist activity at NMDA receptor in rat cerebral cortex neurons assessed as 50 uM NMDA-induced current at 5 uM relative to control. The class given is functional, tissue-based. On the set-up: scale not given: the % may be the effect or the level left. The essentials: as §2
For experiment [8] the target is unchanged. Put plainly: Antagonist activity at NMDA receptor in rat cerebral cortex neurons assessed as 50 uM NMDA-induced current at 10 uM relative to control. More on the design: scale not given: the % may be the effect or the level left. The class given is functional, tissue-based. The essentials: as §2
Experiment [9] has the same target. Description: Antagonist activity at NMDA receptor in rat cerebral cortex neurons assessed as 50 uM NMDA-induced current at 30 uM relative to control. The class given is functional, tissue-based. More on the design: scale not given: the % may be the effect or the level left. The essentials:
as §2

Experiment [10] has the same target. Put plainly: Antagonist activity at NMDA receptor in rat cerebral cortex neurons assessed as 100 uM NMDA-induced current at 0.5 uM relative to control. The class given is functional, tissue-based. More on the design: scale not given: the % may be the effect or the level left. Put shortly: as §2
Experiment [11] has the same target. Description: Antagonist activity at NMDA receptor in rat cerebral cortex neurons assessed as 100 uM NMDA-induced current at 1 uM relative to control. On the set-up: scale not given: the % may be the effect or the level left. The class given is functional, tissue-based. Put shortly:
as §2

The target is the same in experiment [12]. Description: Antagonist activity at NMDA receptor in rat cerebral cortex neurons assessed as 100 uM NMDA-induced current at 2 uM relative to control. The class given is functional, tissue-based. On the set-up: scale not given: the % may be the effect or the level left. The essentials:
as §2

The target is the same in experiment [13]. Description: Antagonist activity at NMDA receptor in rat cerebral cortex neurons assessed as 100 uM NMDA-induced current at 5 uM relative to control. The class given is functional, tissue-based. On the set-up: scale not given: the % may be the effect or the level left. Put shortly:
as §2

Experiment [14] shares this target. Description: Antagonist activity at NMDA receptor in rat cerebral cortex neurons assessed as 100 uM NMDA-induced current at 10 uM relative to control. The class given is functional, tissue-based. More on the design: scale not given: the % may be the effect or the level left. Put shortly: as §2
Experiment [15] shares this target. Put plainly: Antagonist activity at NMDA receptor in rat cerebral cortex neurons assessed as 100 uM NMDA-induced current at 30 uM relative to control. The format is functional, tissue-based. More on the design: scale not given: the % may be the effect or the level left. The essentials:
as §2

Experiment [16] shares this target. Description: Antagonist activity at NMDA receptor in rat cerebral cortex neurons assessed as 5000 uM NMDA-induced current at 0.5 uM relative to control. The format is functional, tissue-based. On the set-up: scale not given: the % may be the effect or the level left. Put shortly:
as §2

For experiment [17] the target is unchanged. Put plainly: Antagonist activity at NMDA receptor in rat cerebral cortex neurons assessed as 5000 uM NMDA-induced current at 1 uM relative to control. The class given is functional, tissue-based. On the set-up: scale not given: the % may be the effect or the level left. The essentials:
as §2

For experiment [18] the target is unchanged. Description: Antagonist activity at NMDA receptor in rat cerebral cortex neurons assessed as 5000 uM NMDA-induced current at 2 uM relative to control. The class given is functional, tissue-based. More on the design: scale not given: the % may be the effect or the level left. Put shortly: as §2
The target is the same in experiment [19]. Put plainly: Antagonist activity at NMDA receptor in rat cerebral cortex neurons assessed as 5000 uM NMDA-induced current at 5 uM relative to control. The format is functional, tissue-based. On the set-up: scale not given: the % may be the effect or the level left. The essentials:
as §2

Experiment [20] has the same target. Put plainly: Antagonist activity at NMDA receptor in rat cerebral cortex neurons assessed as 5000 uM NMDA-induced current at 10 uM relative to control. The class given is functional, tissue-based. On the set-up: scale not given: the % may be the effect or the level left. Put shortly: as §2
Experiment [21] has the same target. Description: Antagonist activity at NMDA receptor in rat cerebral cortex neurons assessed as 5000 uM NMDA-induced current at 30 uM relative to control. The format is functional, tissue-based. More on the design: scale not given: the % may be the effect or the level left. Put shortly:
as §2

Experiment [22] is filed under the species Rattus norvegicus. Description: Agonist activity at AMPA receptor in rat purkinje neurons assessed as increase in potentiation of kainate-induced transmembrane current at 30 uM by patch-clamp technique relative to S-ethyl-N-allyl-N',N'-dibenzylisothiourea hydroiodide. The class given is functional.
For experiment [23], the target named is T1, Glutamate NMDA receptor (Rattus norvegicus). Description: Antagonist activity at NMDA receptor in rat cerebral cortex neurons assessed as 10000 uM NMDA-induced current at 0.5 uM relative to control. The class given is functional, tissue-based. More on the design: scale not given: the % may be the effect or the level left. Put shortly:
as §2

Experiment [24] has the same target. Description: Antagonist activity at NMDA receptor in rat cerebral cortex neurons assessed as 10000 uM NMDA-induced current at 1 uM relative to control. The class given is functional, tissue-based. On the set-up: scale not given: the % may be the effect or the level left. The essentials: as §2
Experiment [25] has the same target. Description: Antagonist activity at NMDA receptor in rat cerebral cortex neurons assessed as 10000 uM NMDA-induced current at 2 uM relative to control. The class given is functional, tissue-based. More on the design: scale not given: the % may be the effect or the level left. Put shortly:
as §2

For experiment [26] the target is unchanged. Description: Antagonist activity at NMDA receptor in rat cerebral cortex neurons assessed as 10000 uM NMDA-induced current at 5 uM relative to control. More on the design: scale not given: the % may be the effect or the level left. The format is functional, tissue-based. Put shortly:
as §2

Experiment [27] shares this target. Put plainly: Antagonist activity at NMDA receptor in rat cerebral cortex neurons assessed as 10000 uM NMDA-induced current at 10 uM relative to control. The format is functional, tissue-based. More on the design: scale not given: the % may be the effect or the level left. The essentials:
as §2

Experiment [28] has the same target. Description: Antagonist activity at NMDA receptor in rat cerebral cortex neurons assessed as 10000 uM NMDA-induced current at 30 uM relative to control. On the set-up: scale not given: the % may be the effect or the level left. The class given is functional, tissue-based. Put shortly:
as §2

For experiment [29], the species on record is Rattus norvegicus. Put plainly: Agonist activity at AMPA receptor in rat purkinje neurons assessed as potentiation of 500 uM kainate-induced transmembrane current at 50 uM relative to kainate. The class given is functional. The essentials:
as §1

The species named for experiment [30] is Rattus norvegicus. Put plainly: Agonist activity at AMPA receptor in rat purkinje neurons assessed as potentiation of 500 uM glutamate-induced transmembrane current at 30 uM relative to glutamate. The format is functional. Put shortly: as §1
In experiment [31] the target is T1, Glutamate NMDA receptor (Rattus norvegicus). Description: Antagonist activity at NMDA receptor in rat cerebral cortex neurons assessed as 50 uM NMDA-induced current at 1 uM relative to control. The format is functional. More on the design: scale not given: the % may be the effect or the level left. The essentials: as §2

Calls of active or inactive are those of the source. The rule behind the calls is not given here.

As to `C=CC/N=C(\SCC)N(Cc1ccccc1)Cc1ccccc1`, the result in [1], in [2] and in experiment [29] was Active. In addition, the Activity was 290% in experiment [3]; 132% in experiment [4]; 98% in experiment [5]; 48% in experiment [6]; 34% in experiment [7]; 31% in experiment [8]. The Activity was determined as 11% in [9]; 99% in experiment [10]; 48% in experiment [11]; 55% in experiment [12]; 35% in [13]; 23% in [14]. The Activity is 8% in experiment [15]; 59% in [16]; 35% in experiment [17]; 36% in experiment [18]; 20% in experiment [19]; 14% in experiment [20]. Also, the Activity turned out to be 4% in experiment [21]; 5% in experiment [22]; 45% in experiment [23]; 35% in experiment [24]; 26% in experiment [25]; 16% in experiment [26]. The results for the Activity in experiment [27], in [28] and in [31] were 10%, 3% and 68%, respectively. The fold change (FC) in experiment [30] is 26.9.
On to `NS(=O)(=O)c1cc2c(cc1Cl)NC(C1CC3C=CC1C3)NS2(=O)=O` (configuration not stated), for which the outcome in experiment [1], in [2] and in experiment [29] was Active. Further, the Activity in experiment [3] was found to be 150%; in experiment [4], 60%. In addition, the fold change (FC) in experiment [30] was 7.

The record behind these values is ChEMBL document CHEMBL1153824, “Novel isothiourea derivatives as potent neuroprotectors and cognition enhancers: synthesis, biological and physicochemical properties” (J Med Chem, 2009).
